Results pooled from the literature.
Each line is one published result; the experiments were not run side by side.
MAPKAPK2: MAP kinase-activated protein kinase 2 (MAPKAPK2, Homo sapiens, UniProt P49137)
ADAM17: Disintegrin and metalloproteinase domain-containing protein 17 (ADAM17, Homo sapiens, UniProt P78536)

c1ccc(C(NCCNC(c2ccccc2)c2ccccc2)c2ccccc2)cc1  inhibition (Gamma-aminobutyric acid type B receptor subunit 1 (GABBR1, Homo sapiens, UniProt Q9UBS5); cell-free assay; 10 µM): -14%
CC(C)C[C@H](NC(=O)[C@H](Cc1ccccc1)NC(=O)c1cnccn1)B(O)O  inhibition (Cathepsin G (CTSG, Homo sapiens, UniProt P08311); enzyme activity, inhibitor; 33 µM): 61.8%
C#Cc1n[nH]c2c(-c3cn([C@@H](C)c4ccccc4)c(=O)[nH]c3=O)cc(F)cc12  inhibition (MAPKAPK2; enzyme activity, inhibitor; 0.1 µM): 11.6%
C[C@H](C(=O)N[C@H]1COc2ccccc2[C@@H]1S(C)(=O)=O)c1ccc(F)cc1  inhibition (Vasopressin V1b receptor (AVPR1B, Homo sapiens, UniProt P47901); cell-free assay; 10 µM): 26%
COCc1c(-c2cc3cc(C)cc(OC)c3s2)c2c(N)ncnn2c1CN1CCNC(=O)C1  inhibition (Motilin receptor (MLNR, Homo sapiens, UniProt O43193); ligand displacement, radioligand; 10 µM): 18%
CN(C)C(=O)COC(=O)Cc1ccc(OC(=O)c2ccc(NC(=N)N)cc2)cc1  inhibition (ADAM17; enzyme activity, inhibitor; 10 µM): 6%
COc1cc(Nc2ncc(F)c(Nc3ccc4c(n3)NC(=O)C(C)(C)O4)n2)cc(OC)c1OC  inhibition (Serine/threonine-protein kinase 32B (STK32B, Homo sapiens, UniProt Q9NY57); binding, competition with immobilised ligand; 10 µM): 0%
C#Cc1n[nH]c2c(-c3cn([C@@H](C)c4ccccn4)c(=O)[nH]c3=O)cc(F)cc12  inhibition (MAPKAPK2; enzyme activity, inhibitor; 0.1 µM): 11.8%
CC(C)C[C@H](CC(=O)NO)C(=O)N[C@H](C(=O)N[C@@H](C)C(=O)NCCN)C(C)(C)C  inhibition (ADAM17; enzyme activity, inhibitor; 10 µM): 73%
Cn1cc(-c2cccc(N3CCc4c(sc5c4CC(C)(C)C5)C3=O)c2CO)cc(Nc2ccncn2)c1=O  inhibition (Phosphatidylinositol 4,5-bisphosphate 3-kinase catalytic subunit alpha isoform (PIK3CA, Homo sapiens, UniProt P42336); enzyme activity, inhibitor; 1 µM): 14%
COc1c2c(cc3c1OCO3)CC[N+](C)=C2.[Cl-]  inhibition (Glycogen synthase kinase-3 beta (GSK3B, Homo sapiens, UniProt P49841); enzyme activity, inhibitor, ADP detection; 100 µM): 9.2%
N=C(N)c1ccc2cc(OC(=O)c3ccc(N=C(N)N)cc3)ccc2c1  inhibition (ADAM17; enzyme activity, inhibitor; 10 µM): 5%
